Measurements reported in ChEMBL document CHEMBL1158569, “Structure-activity relationships in a novel series of 7-substituted-aryl quinolines and 5-substituted-aryl benzothiazoles at the metabotropic glutamate receptor subtype 5” (Bioorg Med Chem, 2010).
Calls of active or inactive are those of the source. The calls are words filed in the database; no cut-off is given here.

Key:
[1] = target: Glutamate NMDA receptor (Rattus norvegicus) (UniProt P35439+Q00959+Q00960+Q00961+Q62645+Q8VHN2+Q9R1M7); experiment: Displacement of [3H]MK801 from NMDA receptor in rat brain homogenate at 10 uM by scintillation counting; assay type: tissue-based
[2] = target: T1, Metabotropic glutamate receptor 5 (Rattus norvegicus, UniProt P31424); experiment: Displacement of [3HMPEP from rat cloned mGluR5 expressed in HEK293T cells by scintillation counting; assay type: cell-based, HEK-293T
T1 sequence (P31424 whole entry): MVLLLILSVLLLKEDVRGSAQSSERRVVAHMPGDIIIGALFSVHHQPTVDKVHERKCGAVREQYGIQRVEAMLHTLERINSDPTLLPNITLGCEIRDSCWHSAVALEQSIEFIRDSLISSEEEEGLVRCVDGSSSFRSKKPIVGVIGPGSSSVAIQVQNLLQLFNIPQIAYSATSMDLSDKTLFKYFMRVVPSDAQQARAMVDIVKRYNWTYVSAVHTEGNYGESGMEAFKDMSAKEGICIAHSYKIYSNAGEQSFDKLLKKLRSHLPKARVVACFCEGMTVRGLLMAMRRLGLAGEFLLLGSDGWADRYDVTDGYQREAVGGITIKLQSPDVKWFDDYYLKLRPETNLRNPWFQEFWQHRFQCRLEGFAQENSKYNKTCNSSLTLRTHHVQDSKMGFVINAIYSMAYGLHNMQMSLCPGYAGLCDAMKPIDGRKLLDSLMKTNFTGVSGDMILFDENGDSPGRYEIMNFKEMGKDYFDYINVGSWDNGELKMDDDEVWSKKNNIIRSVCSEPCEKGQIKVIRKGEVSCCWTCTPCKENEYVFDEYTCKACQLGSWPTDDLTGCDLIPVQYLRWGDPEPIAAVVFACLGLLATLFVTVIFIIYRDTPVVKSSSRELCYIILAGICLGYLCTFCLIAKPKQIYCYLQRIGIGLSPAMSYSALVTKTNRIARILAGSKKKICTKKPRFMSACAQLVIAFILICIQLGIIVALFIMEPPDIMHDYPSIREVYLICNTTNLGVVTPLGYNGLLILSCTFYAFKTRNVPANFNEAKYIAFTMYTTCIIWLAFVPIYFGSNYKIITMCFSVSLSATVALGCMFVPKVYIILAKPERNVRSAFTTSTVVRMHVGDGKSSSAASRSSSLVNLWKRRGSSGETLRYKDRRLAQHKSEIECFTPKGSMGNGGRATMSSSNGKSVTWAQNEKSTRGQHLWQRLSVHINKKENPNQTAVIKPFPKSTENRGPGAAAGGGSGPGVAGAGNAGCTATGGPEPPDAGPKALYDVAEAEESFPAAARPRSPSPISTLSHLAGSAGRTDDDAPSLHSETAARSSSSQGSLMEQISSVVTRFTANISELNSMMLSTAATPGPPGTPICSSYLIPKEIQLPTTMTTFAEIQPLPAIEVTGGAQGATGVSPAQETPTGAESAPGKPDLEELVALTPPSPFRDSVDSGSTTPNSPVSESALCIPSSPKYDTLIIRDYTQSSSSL
Summary of the method: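 Radioligand displacement with [3H]MPEP, run through the NIMH Psychoactive Drug Screening Program. Receptor source was rat brain membranes or HEK293-T cells transfected with cloned rat mGluR5 cDNA. Ki reported as ±SEM.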

[3] = target: T1, Metabotropic glutamate receptor 5; experiment: Antagonist activity at rat mGluR5 expressed in HEK293A cells assessed as inhibition of glutamate-induced calcium flux preincubated for 140 secs before glutamate challenge by calcium fluorescence assay; assay type: functional, cell-based, HEK293-A
Summary of the method: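 Functional read-out was receptor-induced intracellular calcium release, detected by calcium fluorescence. A kinetic imaging plate reader recorded calcium levels simultaneously in every well of 384-well plates. IC50 reported as ±SEM.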

[4] = target: Metabotropic glutamate receptor 1 (Homo sapiens) (UniProt Q13255); experiment: Inhibition of mGluR1 expressed in CHO cells at 10 uM; assay type: cell-based
[5] = target: Metabotropic glutamate receptor 2 (Homo sapiens) (UniProt Q14416); experiment: Inhibition of mGluR2 expressed in CHO cells at 10 uM; assay type: cell-based
Metabotropic glutamate receptor 2 (Homo sapiens), sequence (Q14416 19-872 limits assumed): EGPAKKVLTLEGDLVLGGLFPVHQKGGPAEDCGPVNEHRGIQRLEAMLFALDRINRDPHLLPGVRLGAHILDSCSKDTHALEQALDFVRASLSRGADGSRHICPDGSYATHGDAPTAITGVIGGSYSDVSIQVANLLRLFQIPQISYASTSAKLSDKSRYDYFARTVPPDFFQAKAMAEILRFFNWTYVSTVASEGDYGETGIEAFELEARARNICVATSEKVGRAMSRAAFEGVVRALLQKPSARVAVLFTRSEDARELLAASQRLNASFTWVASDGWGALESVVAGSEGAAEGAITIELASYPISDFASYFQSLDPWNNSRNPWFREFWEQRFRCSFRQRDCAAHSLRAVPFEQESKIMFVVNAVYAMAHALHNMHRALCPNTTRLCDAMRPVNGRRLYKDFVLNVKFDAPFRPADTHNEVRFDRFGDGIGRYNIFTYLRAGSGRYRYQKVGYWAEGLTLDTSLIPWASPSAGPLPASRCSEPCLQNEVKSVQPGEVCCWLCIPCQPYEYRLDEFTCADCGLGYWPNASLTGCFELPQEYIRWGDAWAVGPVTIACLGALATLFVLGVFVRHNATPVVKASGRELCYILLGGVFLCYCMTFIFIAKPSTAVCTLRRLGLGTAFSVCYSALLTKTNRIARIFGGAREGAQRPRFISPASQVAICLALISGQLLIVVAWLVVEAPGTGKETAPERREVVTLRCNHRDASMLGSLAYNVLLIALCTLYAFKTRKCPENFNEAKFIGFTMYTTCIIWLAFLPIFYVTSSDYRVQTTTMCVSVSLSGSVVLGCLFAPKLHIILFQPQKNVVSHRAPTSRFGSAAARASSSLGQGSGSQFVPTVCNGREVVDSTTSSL

[6] = target: Metabotropic glutamate receptor 6 (Homo sapiens) (UniProt O15303); experiment: Inhibition of mGluR6 expressed in CHO cells at 10 uM; assay type: cell-based
Metabotropic glutamate receptor 6 (Homo sapiens), sequence (O15303 whole entry): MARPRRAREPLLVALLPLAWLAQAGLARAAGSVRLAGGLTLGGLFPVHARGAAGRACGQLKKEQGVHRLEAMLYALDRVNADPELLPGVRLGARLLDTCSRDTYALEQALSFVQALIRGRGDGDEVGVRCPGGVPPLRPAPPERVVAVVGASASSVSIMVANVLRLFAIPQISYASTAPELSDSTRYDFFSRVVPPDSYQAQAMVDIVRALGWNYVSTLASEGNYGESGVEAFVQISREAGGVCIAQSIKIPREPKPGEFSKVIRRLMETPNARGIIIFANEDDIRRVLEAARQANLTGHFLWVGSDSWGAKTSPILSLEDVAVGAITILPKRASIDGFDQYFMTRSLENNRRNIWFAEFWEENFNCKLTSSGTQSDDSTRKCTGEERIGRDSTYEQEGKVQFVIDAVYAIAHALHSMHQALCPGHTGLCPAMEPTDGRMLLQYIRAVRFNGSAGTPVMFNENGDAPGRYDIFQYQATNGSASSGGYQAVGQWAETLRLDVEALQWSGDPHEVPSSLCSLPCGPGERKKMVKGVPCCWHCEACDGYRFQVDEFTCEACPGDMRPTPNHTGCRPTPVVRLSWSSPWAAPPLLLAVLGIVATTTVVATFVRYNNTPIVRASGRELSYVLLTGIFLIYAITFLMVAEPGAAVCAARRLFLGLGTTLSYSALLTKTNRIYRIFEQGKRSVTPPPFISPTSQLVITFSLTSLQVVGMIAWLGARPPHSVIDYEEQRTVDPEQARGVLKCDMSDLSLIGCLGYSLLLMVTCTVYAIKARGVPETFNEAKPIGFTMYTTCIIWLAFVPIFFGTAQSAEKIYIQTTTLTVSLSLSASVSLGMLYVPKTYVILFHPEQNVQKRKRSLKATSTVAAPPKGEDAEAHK

[7] = target: Metabotropic glutamate receptor 8 (Homo sapiens) (UniProt O00222); experiment: Inhibition of mGluR8 expressed in CHO cells at 10 uM; assay type: cell-based
Metabotropic glutamate receptor 8 (Homo sapiens), sequence (O00222 whole entry): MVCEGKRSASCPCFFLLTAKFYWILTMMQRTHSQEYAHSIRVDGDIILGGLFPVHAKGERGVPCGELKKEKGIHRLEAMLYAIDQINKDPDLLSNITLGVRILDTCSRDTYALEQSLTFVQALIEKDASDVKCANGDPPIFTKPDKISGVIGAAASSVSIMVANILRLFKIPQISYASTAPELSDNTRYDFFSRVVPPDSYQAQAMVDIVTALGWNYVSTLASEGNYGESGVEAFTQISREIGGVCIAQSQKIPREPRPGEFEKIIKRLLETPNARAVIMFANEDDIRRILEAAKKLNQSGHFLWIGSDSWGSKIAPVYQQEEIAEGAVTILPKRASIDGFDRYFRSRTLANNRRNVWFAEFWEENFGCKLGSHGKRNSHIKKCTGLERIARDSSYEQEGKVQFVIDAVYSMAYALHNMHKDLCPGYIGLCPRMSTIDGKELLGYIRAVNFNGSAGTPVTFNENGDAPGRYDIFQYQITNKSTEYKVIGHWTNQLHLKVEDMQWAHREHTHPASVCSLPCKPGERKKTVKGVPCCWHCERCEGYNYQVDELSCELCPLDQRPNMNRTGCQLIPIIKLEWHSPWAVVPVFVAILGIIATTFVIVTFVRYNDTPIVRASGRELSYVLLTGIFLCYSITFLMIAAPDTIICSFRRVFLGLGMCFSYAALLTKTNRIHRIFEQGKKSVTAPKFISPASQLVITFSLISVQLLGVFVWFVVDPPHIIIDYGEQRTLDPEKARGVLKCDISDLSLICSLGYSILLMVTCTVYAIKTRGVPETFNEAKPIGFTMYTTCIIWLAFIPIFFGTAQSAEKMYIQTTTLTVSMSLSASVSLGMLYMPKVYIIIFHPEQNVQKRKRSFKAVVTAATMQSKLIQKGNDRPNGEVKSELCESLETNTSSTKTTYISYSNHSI

[8] = target: Metabotropic glutamate receptor 4 (Homo sapiens) (UniProt Q14833); experiment: Inhibition of mGluR4 expressed in CHO cells at 10 uM; assay type: cell-based
Metabotropic glutamate receptor 4 (Homo sapiens), sequence (Q14833 whole entry): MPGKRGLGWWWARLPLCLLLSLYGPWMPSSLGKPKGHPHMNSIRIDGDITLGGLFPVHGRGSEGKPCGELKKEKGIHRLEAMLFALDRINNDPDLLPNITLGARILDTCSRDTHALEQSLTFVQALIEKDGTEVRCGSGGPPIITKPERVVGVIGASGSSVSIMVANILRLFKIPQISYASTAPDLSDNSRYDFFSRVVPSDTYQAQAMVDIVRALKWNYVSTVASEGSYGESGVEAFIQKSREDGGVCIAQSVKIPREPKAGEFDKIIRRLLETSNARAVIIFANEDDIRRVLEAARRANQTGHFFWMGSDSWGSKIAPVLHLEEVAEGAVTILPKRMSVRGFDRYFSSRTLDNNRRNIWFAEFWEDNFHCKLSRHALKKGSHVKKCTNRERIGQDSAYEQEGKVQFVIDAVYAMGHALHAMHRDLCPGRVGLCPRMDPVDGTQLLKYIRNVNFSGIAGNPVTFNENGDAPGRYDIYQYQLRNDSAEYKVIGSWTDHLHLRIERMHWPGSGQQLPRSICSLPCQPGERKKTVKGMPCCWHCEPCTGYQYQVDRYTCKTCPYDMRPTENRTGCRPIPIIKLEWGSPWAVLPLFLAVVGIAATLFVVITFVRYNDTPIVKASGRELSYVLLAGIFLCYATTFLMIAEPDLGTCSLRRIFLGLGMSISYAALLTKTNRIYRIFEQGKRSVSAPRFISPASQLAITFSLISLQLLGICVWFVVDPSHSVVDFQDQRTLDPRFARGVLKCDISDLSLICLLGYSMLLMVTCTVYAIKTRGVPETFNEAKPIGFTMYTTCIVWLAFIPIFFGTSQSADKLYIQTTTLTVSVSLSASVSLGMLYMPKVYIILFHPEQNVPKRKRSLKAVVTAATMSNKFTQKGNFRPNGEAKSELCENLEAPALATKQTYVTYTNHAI

[9] = target: Metabotropic glutamate receptor 5 (Rattus norvegicus) (UniProt P31424); conditions: HEK293-A, 0.0001 to 100 uM

Activity [1] | Ki [2] | IC50 [3] | inhibition [4] | inhibition [5] | inhibition [6] | inhibition [7] | inhibition [8] | inhibition [9] | Structure (SMILES)
inactive | 4720 nM | 9150 nM | < 50% | < 50% | < 50% | < 50% | < 50% | – | Cc1ccc2ccc(-c3ccc(Cl)cc3C#N)cc2n1
inactive | 97 nM | 81 nM | < 50% | < 50% | < 50% | < 50% | < 50% | – | Cc1ccc2ccc(-c3cnc(-c4ccccc4)c(C#N)c3)cc2n1
inactive | 596 nM | 294 nM | < 50% | < 50% | < 50% | < 50% | < 50% | – | COCOc1ccc(-c2ccc3ccc(C)nc3c2)cc1C#N
inactive | 862 nM | 7840 nM | < 50% | < 50% | < 50% | < 50% | < 50% | – | Cc1nc2cc(-c3ccc(OS(=O)(=O)C(F)(F)F)c(C#N)c3)ccc2s1
inactive | 7130 nM | > 10000 nM | < 50% | < 50% | < 50% | < 50% | < 50% | – | Cc1nc2cc(-c3ccc(OCc4ccccc4)c(C#N)c3)ccc2s1
inactive | 1040 nM | > 10000 nM | < 50% | < 50% | < 50% | < 50% | < 50% | – | Cc1ccc2ccc(-c3ccc(OCc4ccccc4)c(C#N)c3)cc2n1
inactive | 4680 nM | > 10000 nM | < 50% | < 50% | < 50% | < 50% | < 50% | – | Cc1nc2cc(-c3ccc(-c4ccc(F)cc4)c(C#N)c3)ccc2s1
inactive | – | – | < 50% | < 50% | < 50% | < 50% | < 50% | – | Cc1nc2cc(-c3cccc(C#N)c3)ccc2s1
inactive | > 10000 nM | > 10000 nM | < 50% | < 50% | < 50% | < 50% | < 50% | – | Cc1ccc2ccc(-c3ccc(O)c(C#N)c3)cc2n1
inactive | – | – | < 50% | < 50% | < 50% | < 50% | < 50% | – | Cc1nc(C#Cc2cccnc2)cs1
inactive | 730 nM | 1340 nM | < 50% | < 50% | < 50% | < 50% | < 50% | – | Cc1ccc2ccc(-c3ccc(-c4cccnc4)c(C#N)c3)cc2n1
inactive | 1.5 nM | 13 nM | < 50% | < 50% | < 50% | < 50% | < 50% | – | Cc1cccc(C#Cc2cncc(C#N)c2)n1
inactive | > 10000 nM | 3310 nM | < 50% | < 50% | < 50% | < 50% | < 50% | 50% | Cc1ccc2ccc(-c3cnc(Cl)c(C#N)c3)cc2n1
inactive | 97 nM | 1250 nM | < 50% | < 50% | < 50% | < 50% | < 50% | – | Cc1ccc2ccc(-c3ccc(-c4ccccc4)c(C#N)c3)cc2n1
inactive | 64 nM | 692 nM | < 50% | < 50% | < 50% | < 50% | < 50% | – | Cc1ccc2ccc(-c3ccc(-c4ccc(F)cc4)c(C#N)c3)cc2n1
